Reference: ChEMBL document CHEMBL1135534, “Synthesis, cytotoxicity, and antiplasmodial and antitrypanosomal activity of new neocryptolepine derivatives” (J Med Chem, 2002)
The source made the active and inactive calls. The calls are words filed in the database; no cut-off is given here.

Columns and labels:
[1] = Inhibition of beta-hematin formation; active
Trypanosoma cruzi = test: Antitrypanosomal activity against Trypanosoma cruzi; type: functional, organism-based
Outline: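 Primary mouse peritoneal macrophages seeded at 30 000 per well; after 24 h, about 10 000 trypomastigotes added per well with 2-fold drug dilutions. Incubated 4 days at 37 °C in 5% CO2/95% air. Cells MeOH-fixed and Giemsa-stained. Percent reduction of total parasite load (free trypomastigotes plus intracellular amastigotes) versus untreated cultures scored microscopically. IC50 in triplicate (mean ± SD).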

Trypanosoma brucei = test: Antitrypanosomal activity against Trypanosoma brucei.; type: functional, organism-based
Outline: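 Bloodstream-form trypomastigotes grown in HMI-9 medium; 10 000 parasites per well exposed to a range of compound concentrations for 4 days. Multiplication read colorimetrically at 490 nm after MTT addition. Test compounds as hydrochloride salts; IC50 determined in triplicate (mean ± SD).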

Plasmodium falciparum [2] = test: Antiplasmodial activity against chloroquine-resistant Plasmodium falciparum W2; type: functional, organism-based
Outline: (§1)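 Asexual P. falciparum cultures at 1% parasitaemia and 2% haematocrit (W2 for line 1, Ghana for line 2) exposed to 2-fold serial dilutions of the HCl salt for 48 h at 37 °C under 93% N2/4% CO2/3% O2. Plates frozen at -20 °C to lyse cells. Parasite LDH read-out: APAD reduction coupled to NBT formazan at 650 nm. IC50 in triplicate, mean ± SD.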

MRC5 = test: Cytotoxicity against human diploid embryonic lung cell line MRC-5 using MTT assay; type: functional, cell-based
Outline: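 Cells seeded at 5000 per well and washed after 24 h. 2-fold drug dilutions added in RPMI + 5% FCS, final DMSO below 0.5%. Incubated 7 days at 37 °C, 5% CO2/95% air. MTT read-out at 540 nm as percent reduction versus untreated controls. IC50 in triplicate (mean ± SD).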

Plasmodium falciparum [3] = test: Antiplasmodial activity against chloroquine-sensitive Plasmodium falciparum Ghana; type: functional, organism-based
Outline: as §1

Nucleic Acid [4] = test: (§2) Inhibition of DNA interaction using DNA Methyl Green Assay.; type: nucleic-acid assay
Outline: (§3)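 DNA–methyl green complex stirred 24 h at 37 °C in 0.05 M Tris-HCl pH 7.5 with 7.5 mM MgSO4. Compound dried in wells under vacuum, then complex solution added. Absorbance at 620 nm compared between start and 24 h. IC50 taken as the concentration giving 50% absorbance decrease (50% dye displacement).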

[5] = biological target: T1, Histidine-rich protein PFHRP-II (Plasmodium falciparum) (UniProt P05227); test: Inhibition of beta-hematin formation; active; type: functional
T1 sequence (whole entry): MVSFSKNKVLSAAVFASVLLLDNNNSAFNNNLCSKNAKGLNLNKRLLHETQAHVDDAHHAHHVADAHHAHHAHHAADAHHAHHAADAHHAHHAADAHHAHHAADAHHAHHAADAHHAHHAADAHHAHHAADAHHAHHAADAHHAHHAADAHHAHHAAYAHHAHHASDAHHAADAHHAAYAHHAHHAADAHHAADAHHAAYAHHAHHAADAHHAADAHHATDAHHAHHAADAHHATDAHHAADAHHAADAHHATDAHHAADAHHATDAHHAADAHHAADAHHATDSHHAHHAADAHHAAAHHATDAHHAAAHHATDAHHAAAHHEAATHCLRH
Outline: (§4)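 Hematin solutions received compound at 3 equiv relative to hemin before acidification. Incubated 40 min at 60 °C, then cooled and filtered; precipitate washed with water and dried. β-Hematin detected by FT-IR bands at 1660 and 1207 cm-1. Hemin without compound served as the formation control. Result is a qualitative yes/no call.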

Nucleic Acid [6] = test: as §2; type: nucleic-acid assay; conditions: concentration not given here
Outline: as §3

[7] = biological target: T1, Histidine-rich protein PFHRP-II (Plasmodium falciparum); test: Inhibition of beta-hematin formation; no inhibition; type: functional
Outline: as §4

Nucleic Acid [8] = test: as §2; type: functional
Outline: as §3

| inhibition [5] | inhibition (Nucleic Acid [6]) | SMILES | inhibition [1] | IC50 (Trypanosoma cruzi) | IC50 (Trypanosoma brucei) | IC50 (Plasmodium falciparum [2]) | IC50 (MRC5) | IC50 (Plasmodium falciparum [3]) | IC50 (Nucleic Acid [4]) | inhibition [7] | IC50 (Nucleic Acid [8]) |
| --- | --- | --- | --- | --- | --- | --- | --- | --- | --- | --- | --- |
|  |  | Cn1c2nc3ccccc3c-2cc2ccccc21 [NEOCRYPTOLEPINE] | Active | 4 µM | 4 µM | 14 µM | 11 µM | 27.3 µM | 92.8 µM |  |  |
|  |  | Cn1c2nc3ccccc3c-2cc2cc(C#N)ccc21 |  | 16.3 µM | 4 µM | 15.3 µM | 16 µM | 17 µM | > 600 µM |  |  |
|  |  | Cn1c2nc3ccccc3c-2cc2cc(I)ccc21 | Active | 18.3 µM | 1 µM | 6.3 µM | 16 µM | 17.7 µM | > 400 µM |  |  |
| Active |  | Cn1c2nc3ccccc3c-2cc2ccc(Br)cc21 |  | > 32 µM | 27.3 µM |  | 18.5 µM |  | > 600 µM |  |  |
| Active |  | Cn1c2nc3ccccc3c-2cc2ccc(Cl)cc21 |  | 17 µM | 9.3 µM |  | 15.5 µM |  | > 700 µM |  |  |
|  |  | C[n+]1c2ccccc2cc2[n-]c3ccccc3c21 [CRYPTOLEPINE] | Active |  | 3 µM | 2 µM | 1.5 µM | 2.3 µM | 65.7 µM |  |  |
|  |  | Cn1c2nc3ccc(C#N)cc3c-2cc2ccccc21 | Active |  | > 32 µM | > 32 µM | > 32 µM | > 32 µM | > 1000 µM |  |  |
|  | 37% | COc1ccc2cc3c4ccccc4nc-3n(C)c2c1 |  | 1 µM | 0.4 µM |  | 3.5 µM |  | 150 µM | No inhibition |  |
|  |  | Cn1c2nc3ccccc3c-2cc2cc(F)ccc21 | Active | 6 µM | 14.3 µM | 4.7 µM | 15 µM | 19.3 µM | > 500 µM |  |  |
|  |  | Cc1ccc2c(c1)cc1c3ccccc3nc-1n2C |  |  | 0.1 µM | 2.3 µM | 0.95 µM | 2.7 µM |  |  |  |
|  |  | Cn1c2nc3ccc(C#N)cc3c-2cc2cc(Cl)ccc21 |  |  | > 32 µM | > 32 µM | > 32 µM | > 32 µM |  |  |  |
| Active |  | Cn1c2nc3ccccc3c-2cc2ccc(C(F)(F)F)cc21 |  | > 32 µM | 16.7 µM |  | 18 µM |  | > 500 µM |  |  |
|  |  | CSc1ccc2c(c1)cc1c3ccccc3nc-1n2C | Active | 4 µM | 0.8 µM | 3.7 µM | 5 µM | 4 µM | > 600 µM |  |  |
|  |  | Cn1c2nc3ccc(C#N)cc3c-2cc2cc(C(F)(F)F)ccc21 |  | > 32 µM | > 32 µM | 6.7 µM | > 32 µM | 14 µM | > 200 µM |  |  |
|  |  | Clc1ccc2[nH]c3nc4ccccc4c-3cc2c1 | Active | > 32 µM | > 32 µM | > 32 µM | > 32 µM | > 32 µM | > 1000 µM |  |  |
|  |  | COc1ccc2c(c1)cc1c3cc(C#N)ccc3nc-1n2C |  | 1 µM | 1 µM | 17 µM | > 32 µM | 28.3 µM | > 500 µM | No inhibition |  |
|  |  | Cn1c2nc3ccccc3c-2cc2cc([N+](=O)[O-])ccc21 |  |  | 0.7 µM | > 32 µM | > 32 µM | 29 µM | > 1000 µM |  |  |
|  |  | COc1cccc2c1cc1c3ccccc3nc-1n2C |  | 4 µM | 1.3 µM | 12.3 µM | 5 µM | 17.7 µM | > 1000 µM | No inhibition |  |
|  |  | COc1ccc2c(c1)cc1c3ccccc3nc-1n2C |  | 1.7 µM | 0.3 µM | 4.7 µM | 4 µM | 4.3 µM | 77.9 µM | No inhibition |  |
|  |  | Fc1ccc2[nH]c3nc4ccccc4c-3cc2c1 |  | > 32 µM | > 32 µM | > 32 µM | > 32 µM | > 32 µM | > 1000 µM | No inhibition |  |
|  |  | Cn1c2nc3ccccc3c-2cc2c(C(F)(F)F)cccc21 |  | 16.3 µM | > 32 µM | > 32 µM | 16 µM | > 32 µM | > 400 µM |  |  |
|  |  | Cn1c2nc3ccc(C#N)cc3c-2cc2cc(F)ccc21 | Active | > 32 µM | 4 µM | 14.7 µM | 11 µM | 16.3 µM | > 600 µM |  |  |
|  |  | Cn1c2nc3ccccc3c-2cc2c(Br)cccc21 |  | 15.7 µM | 16.7 µM | > 32 µM | 16 µM | > 32 µM | > 600 µM | inactive |  |
|  |  | Cn1c2nc3ccccc3c-2cc2cc(Br)ccc21 | Active | > 32 µM | 1 µM | 4 µM | > 32 µM | 6 µM | > 400 µM |  |  |
|  |  | Clc1cc(Cl)c2[nH]c3nc4ccccc4c-3cc2c1 | Active |  | > 32 µM | > 32 µM | > 32 µM | > 32 µM |  |  | > 1000 µM |
|  |  | Cn1c2nc3ccccc3c-2cc2cc(Cl)ccc21 | Active | 12 µM | 1.3 µM | 5 µM | 16.5 µM | 21 µM | > 500 µM |  |  |

| SMILES | inhibition [5] | inhibition (Nucleic Acid [6]) | inhibition [1] | IC50 (Trypanosoma cruzi) | IC50 (Trypanosoma brucei) | IC50 (Plasmodium falciparum [2]) | IC50 (MRC5) | IC50 (Plasmodium falciparum [3]) | IC50 (Nucleic Acid [4]) | inhibition [7] | IC50 (Nucleic Acid [8]) |
| --- | --- | --- | --- | --- | --- | --- | --- | --- | --- | --- | --- |
| COc1ccc2[nH]c3nc4ccccc4c-3cc2c1 | Active |  |  |  | > 32 µM | > 32 µM | > 32 µM | > 32 µM | > 1000 µM |  |  |
